Results as given in ChEMBL document CHEMBL1140517, “Synthesis, antifungal and antimycobacterial activities of new bis-imidazole derivatives, and prediction of their binding to P450(14DM) by molecular docking and MM/PBSA method” (2007).
In brackets after ≈: the same amount, converted by molar mass.

What was measured:
Format in all cases: functional
Candida albicans [1] = assay: Antimicrobial activity against Candida albicans 3038 after 48 hrs
Summary of the method: (§1)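 Broth MIC against clinical Candida isolates (C. albicans 3038 and C. glabrata 123). Compounds were taken from 4 mg/mL DMSO stock solutions (stock, not final concentration). Miconazole and amphotericin B served as reference compounds. Each MIC was determined twice in duplicate experiments and read after 24 h and 48 h of incubation.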

[2] = tested on: Mycobacterium tuberculosis; assay: Antimicrobial activity against Mycobacterium tuberculosis H37Rv after 24 hrs
Candida albicans [3] = assay: Antimicrobial activity against Candida albicans 3038 after 24 hrs; summary of the method: as §1
Nakaseomyces glabratus [4] = assay: Antimicrobial activity against Candida glabrata 123 after 48 hrs; summary of the method: as §1
Nakaseomyces glabratus [5] = assay: Antimicrobial activity against Candida glabrata 123 after 24 hrs; summary of the method: as §1
[6] = tested on: Mycobacterium tuberculosis; assay: Antimicrobial activity against Mycobacterium tuberculosis H37Rv assessed per disk after 24 hrs

Row | SMILES | MIC (Candida albicans [1]) [µg/mL] | MIC [2] [µg/mL] | MIC (Candida albicans [3]) [µg/mL] | MIC (Nakaseomyces glabratus [4]) [µg/mL] | MIC (Nakaseomyces glabratus [5]) [µg/mL] | MIC [6] [mg]
1 | O=C(c1ccc([N+](=O)[O-])cc1)C(Cn1ccnc1)Cn1ccnc1 | > 128 | 64 (≈ 197 µM) | 128 (≈ 393 µM) | > 128 | 128 (≈ 393 µM) | 
2 | O=C(c1ccc(-c2ccccc2)cc1)C(Cn1ccnc1)Cn1ccnc1 | 4 (≈ 11.2 µM) | 8 (≈ 22.4 µM) | 2 (≈ 5.61 µM) | 8 (≈ 22.4 µM) | 4 (≈ 11.2 µM) | 
3 | O=C(c1ccc(Br)s1)C(Cn1ccnc1)Cn1ccnc1 | 64 (≈ 175 µM) | 16 (≈ 43.8 µM) | 64 (≈ 175 µM) | 128 (≈ 350 µM) | 64 (≈ 175 µM) | 
4 | O=C(c1ccc(Br)cc1)C(Cn1ccnc1)Cn1ccnc1 | 32 (≈ 89.1 µM) | 16 (≈ 44.5 µM) | 16 (≈ 44.5 µM) | 64 (≈ 178 µM) | 32 (≈ 89.1 µM) | 
5 | O=C(c1ccc(F)cc1)C(Cn1ccnc1)Cn1ccnc1 | 128 (≈ 429 µM) | 16 (≈ 53.6 µM) | 64 (≈ 215 µM) | 128 (≈ 429 µM) | 128 (≈ 429 µM) | 
6 | Cc1ccc(C(=O)C(Cn2ccnc2)Cn2ccnc2)cc1 | 128 (≈ 435 µM) | 8 (≈ 27.2 µM) | 64 (≈ 217 µM) | 128 (≈ 435 µM) | 128 (≈ 435 µM) | 
7 | O=C(c1cccs1)C(Cn1ccnc1)Cn1ccnc1 | 128 (≈ 447 µM) | 16 (≈ 55.9 µM) | 128 (≈ 447 µM) | 128 (≈ 447 µM) | 128 (≈ 447 µM) | 
8 | O=C(c1ccc(Cl)s1)C(Cn1ccnc1)Cn1ccnc1 | 64 (≈ 199 µM) | 16 (≈ 49.9 µM) | 64 (≈ 199 µM) | 128 (≈ 399 µM) | 64 (≈ 199 µM) | 
9 | O=C(c1ccc(Cl)cc1)C(Cn1ccnc1)Cn1ccnc1 | 32 (≈ 102 µM) | 16 (≈ 50.8 µM) | 16 (≈ 50.8 µM) | 64 (≈ 203 µM) | 32 (≈ 102 µM) | 
10 | OC(c1ccc(Br)cc1)C(Cn1ccnc1)Cn1ccnc1 (stereo not drawn) | > 128 | 8 (≈ 22.1 µM) | 128 (≈ 354 µM) |  | 128 (≈ 354 µM) | 
11 | COc1ccc(C(O)C(Cn2ccnc2)Cn2ccnc2)cc1 (stereo not drawn) | > 128 | 64 (≈ 205 µM) | 128 (≈ 410 µM) | > 128 | 128 (≈ 410 µM) | 
12 | O=C(c1ccccc1)C(Cn1ccnc1)Cn1ccnc1 | 64 (≈ 228 µM) | 16 (≈ 57.1 µM) | 64 (≈ 228 µM) | 128 (≈ 457 µM) | 128 (≈ 457 µM) | 
13 | COc1ccc(C(=O)C(Cn2ccnc2)Cn2ccnc2)cc1 | 128 (≈ 412 µM) | 16 (≈ 51.6 µM) | 64 (≈ 206 µM) | 128 (≈ 412 µM) | 128 (≈ 412 µM) | 
14 | C[C@@H]1[C@H](O)[C@@H](C)/C=C/C=C/C=C/C=C/C=C/C=C/C=C/[C@H](O[C@@H]2O[C@H](C)[C@@H](O)[C@H](N)[C@@H]2O)C[C@@H]2O[C@](O)(C[C@@H](O)C[C@@H](O)[C@H](O)CC[C@@H](O)C[C@@H](O)CC(=O)O[C@H]1C)C[C@H](O)[C@H]2C(=O)O [AMPHOTERICIN B] | 2 (≈ 2.16 µM) |  | 1 (≈ 1.08 µM) | 2 (≈ 2.16 µM) | 0.5 (≈ 0.541 µM) | 
15 | Clc1ccc(COC(Cn2ccnc2)c2ccc(Cl)cc2Cl)c(Cl)c1 (stereo not drawn) [MICONAZOLE] | 5 (≈ 12 µM) |  | 2.5 (≈ 6.01 µM) | 2.5 (≈ 6.01 µM) | 1.25 (≈ 3 µM) | 
16 | CO[C@H]1/C=C/O[C@@]2(C)Oc3c(C)c(O)c4c(O)c(c(/C=N/N5CCN(C)CC5)c(O)c4c3C2=O)NC(=O)/C(C)=C\C=C\[C@H](C)[C@H](O)[C@@H](C)[C@@H](O)[C@@H](C)[C@H](OC(C)=O)[C@@H]1C [RIFAMPIN] |  |  |  |  |  | 1
